Tests used:
[1] = Spectroscopic characterization in 0.1 M NaOH; assay type: physicochemical; conditions: in 0.1M NaOH(aq); for ε: at max absorption; for Φfl: relative to fluorescein
[2] = pH titration of absorbance; assay type: physicochemical; conditions: for phenolic pKa (transition to the dianion): absorbance at λmax vs pH, 10 mM buffers, 150 mM NaCl, 2 μM dye
Method in brief: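 Dichlorofluorescein dyes at 2 μM in 10 mM buffered solutions containing 150 mM NaCl, spanning pH 2.4 to 9.8 (intermediate steps 3.1–9.2); absorbance spectra recorded and normalized. Normalized absorbance at λmax plotted against pH and fitted to sigmoidal dose-response curves to obtain pKa; n = 3 independent determinations, error as ± SEM.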

HEK293T (HEK) cells = assay: Cell permeability by fluorescence microscopy; assay type: cell-based; conditions: 500 nM, 20 min, 37 °C
Method in brief: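 HEK293T cells incubated with 500 nM test compound (free acid or acetoxymethyl ester forms) for 20 min at 37 °C, washed once with HBSS, then imaged by widefield fluorescence and DIC microscopy to assess uptake.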

[3] = MTT reduction assay, cellular toxicity; assay type: cell-based

| Compound | λmax [1] [nm] | λem [1] [nm] | ε [1] | Φfl [1] | pKa of trianion formation (phosphonate, hypsochromic shift) ([2]; quantification of 5 nm hypsochromic shift with increasing pH) | uptake into cells / cell permeability (HEK293T (HEK) cells) | cellular toxicity [3] | phenolic pKa (transition to the dianion) [2] |
| --- | --- | --- | --- | --- | --- | --- | --- | --- |
| 2’,7’-dichloro-3-carboxyfluorescein [2’,7’-dichloro-3-carboxy-fluorescein, reference compound] | 502 |  |  |  |  |  |  |  |
| 2’,7’-dichloro-3-phosphonofluorescein [compound 4] | 498 | 517 | 88,000 M^−1cm^−1 | 0.90 | 7.8 | no uptake | very low cellular toxicity |  |
| 2’,7’-dichloro-3-sulfonofluorescein [sF.Cl, reference compound] | 509 | 526 | 87,000 M^−1cm^−1 | 0.89 |  |  |  |  |
| 2’,7’-difluoro-3-phosphonofluorescein [compound 5] | 488 | 508 | 84,000 M^−1cm^−1 | 0.94 |  |  |  | 4.8 |
| O=c1ccc2c(-c3ccccc3P(=O)(O)O)c3ccc(O)cc3oc-2c1 [compound 6, 3-phosphonofluorescein] | 487 | 508 | 75,000 M^−1cm^−1 | 0.99 |  |  |  | 6.4 |
| O=C1OC2(c3ccc(O)cc3Oc3cc(O)ccc32)c2ccccc21 [fluorescein, reference compound] | 491 | 514 | 88,000 M^−1cm^−1 | 0.92 |  |  |  |  |
